From PubChem BioAssay
SKN-1 block = blocks SKN-1 activity in C. elegans; inhibition, % at 21.8 µM; C. elegans VP596 Pgst-4::GFP/RFP ratio, acrylamide-induced, 24 h; 360,000 tested, 0.49% active; AID 624304;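 active means interference check ratio from 0.5 to 1.5 plus GFP to RFP signal ratio inhibition reaching or exceeding a fixed threshold, cut at about 30% in these data, passing the limit was not always enough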
MLLE-PAM2 inh = blocks PAM2 peptide binding to the PABP1 MLLE domain | P11940 | GST-MLLE / FITC-PAM2 fluorescence polarization | inhibition, % at 20 µM | 360,000 tested, 0.36% active | AID 588489; in the data active means inhibition above about 35%, passing the limit was not always enough
PABP polyA inh = blocks human PABP binding to poly(A) RNA | P11940 | fluorescence polarization | calls only at 35 µM | 290,000 tested, 1% active | AID 2014;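 further: calls also rest on retests at 20 µM and on dose response follow-up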
eIF4H inh = inhibitors of RNA binding by human eIF4H | Q15056 | eIF4H fluorescence polarization binding assay | inhibition, % at 35 µM | 290,000 tested, 0.94% active;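 further: calls also rest on retests at 20 µM and on dose response follow-up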
MT1-MMP act inh = inhibitors of human MT1-MMP activation | P50281 | HT1080 RFP-PRO-GFP cells, GFP/RFP ratio fluorescence, overnight; percent of plate control window, DMSO zero | GFP/RFP ratio change, % at 20 µM | 360,000 tested, 0.061% active | AID 651647;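 active means GFP/RFP ratio change of at least 30% with cell ATP level not reduced by more than half and red fluorescence within 50% of control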
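Test system: HT1080 RFP-PRO-GFP cells; Benchmarks: DMSO and RFP-L50D-GFP cell wells; Timing: cells overnight before dosing, compound overnight, 37 °C, 5% CO2; Compound: one 20 µM compound dose with 1% DMSO; Read-out: GFP/RFP fluorescence ratio.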
A number is an active result; – = inactive; ? = inconclusive; · = no result given; + = active, no number. Hits are enriched below; roughly 1.8% of the tested compounds scored in any of these assays. Unless noted, how the calls were made is not given here.

SMILES	SKN-1 block	MLLE-PAM2 inh	PABP polyA inh	eIF4H inh	MT1-MMP act inh
COCCN(C(=O)COC(=O)/C=C/c1ccc(OC)c(OC)c1)c1c(N)n(Cc2ccccc2)c(=O)[nH]c1=O	–	–	·	·	–
COc1cc(CNC2CCCC2)cc(Cl)c1OCc1ccc(F)cc1	56	–	–	–	–
COC(=O)C(C(=O)OC)c1ccccc1NS(=O)(=O)c1ccc(C)cc1	–	·	·	·	–
Cn1c(Cc2c[nH]c3ccccc23)n[nH]c1=S	44	–	–	6.5	–
O=[N+]([O-])c1c(NCCCO)cc(SCc2ccco2)c2nonc12	–	41	–	?	–
COCc1ccccc1C1=CC(=O)C[C@H](c2ccc(F)cc2)C1	–	–	·	·	–
Cc1ccccc1NC(=S)NC(=O)c1cncc(Br)c1	–	–	–	–	–
Cc1c(NC(=O)CSc2ccc3c(c2)OCCO3)c(=O)n(-c2ccccc2)n1C	44.0	–	–	–	–
CCOc1ccccc1N(CC(=O)Nc1ccccc1Br)S(=O)(=O)c1ccccc1	–	–	·	·	–
CC(=O)Nc1ccc(C=NNc2ccc([N+](=O)[O-])cn2)cc1	–	–	·	·	–
CC(C)CCNC(=O)c1cnn2c(C(F)(F)F)cc(-c3ccco3)nc12	44	–	–	–	–
S=C(Nc1ccc(Nc2ccccc2)cc1)Nc1ccccn1	–	38.4	–	–	–
CC1(C)CC(=O)C2=C(C1)Nc1ccccc1NC2c1cccc(F)c1 (stereo unspecified)	–	–	–	–	–
Cc1cc(-c2n[nH]c(=S)n2/N=C/C=C/c2ccco2)n[nH]1	–	–	+	93.4	–
CC[n+]1ccc(C)c2cc(S(=O)C(F)(F)F)ccc21 (stereo unspecified)	–	–	+	?	–
COC(=O)[C@H](Cc1ccccc1)NC(=O)C1CCN(C(=O)[C@H](C)NS(=O)(=O)c2ccc(C)cc2)CC1	–	–	–	–	–
N#Cc1c(NC(=O)c2ccc(Cn3cc(Br)cn3)o2)sc2c1CCCCC2	–	–	–	–	–
Nc1ccc2c(Cl)cc(Cl)cc2c1	63	–	·	·	–
CC[C@@H]1Cc2[nH]c(=O)[nH]c(=O)c2[C@H](c2ccc(Cl)cc2)O1	–	·	·	·	–
CC(C)(C)C(=O)Nc1c2c(nn1-c1ccc(F)cc1)CSC2	–	36.6	–	–	–
CCOC(=O)Cc1csc(NC(=O)c2sc3nc4cc(C)ccc4cc3c2N)n1	–	–	+	?	–
N/C(=N\OC(=O)COc1ccc(Br)cc1)c1ccncc1	–	–	–	–	–
Oc1cccc(/C=C/c2ccc3cccc(O)c3n2)c1	45.9	–	–	–	–
COC(=O)COc1ccc(/C=N/NS(=O)(=O)c2ccccc2)cc1	–	–	–	–	–
CO/N=C/C1C(=O)NN=C1c1ccccc1 (stereo unspecified)	–	–	+	?	–
SMILES	SKN-1 block	MLLE-PAM2 inh	PABP polyA inh	eIF4H inh	MT1-MMP act inh
Clc1ncccc1-c1nnn(-c2ccccc2)n1	–	–	–	–	–
Cc1ccc(C)n1-c1nccc(-c2ccco2)n1	–	–	+	54	–
O=C(O)C1Nc2c(Cl)cc(Cl)cc2C2C=CCC12 (stereo unspecified)	–	–	+	84.3	–
CSC1SCC2C(=O)N(C)C(C(C)C)C(=O)OCC(NC(=O)c3cnc4ccccc4n3)C(=O)NC(C)C(=O)N(C)C1C(=O)N(C)C(C(C)C)C(=O)OCC(NC(=O)c1cnc3ccccc3n1)C(=O)NC(C)C(=O)N2C (stereo unspecified)	41.5	–	·	·	–
CCOC(=O)CSc1nc2ccccc2c(=O)n1CCN1CCOCC1	36	–	–	–	–
CC1(c2ccc(OC(F)F)cc2)NC(=O)N(CC(=O)Nc2ccc(Cl)cc2F)C1=O (stereo unspecified)	–	–	–	–	–
O=C(O)c1cc(S(=O)(=O)N2CCCCC2)ccc1N1CCCC1	–	–	·	·	–
CCOC(=O)c1c(=O)n(O)c2ccc(C)cc2[n+]1[O-]	–	–	+	104	–
O=C(NCc1ccccc1Cl)c1csc([C@@H]2O[C@H](CO)[C@H](O)[C@H](O)[C@H]2O)n1	–	–	·	·	–
O=C(NNC(=O)c1ccc(Cn2cccn2)o1)NC12CC3CC(CC(C3)C1)C2	–	–	–	–	–
N=C1/C(=C\c2ccc(-c3cccc(Cl)c3)o2)C(=O)N=C2SC=C(c3ccccc3)N12	–	–	–	–	–
CCOC(=O)c1sc(NC(=O)/C=C/c2ccccc2)nc1C	–	–	–	11	–
NC(=O)COc1ccc(/C=N/NS(=O)(=O)c2ccccc2)cc1	–	–	+	–	–
CC(=O)N1CCN(Cc2cc(=O)oc3ccccc23)CC1	–	–	·	·	–
O=C(Nc1ccccc1)OCCN1CCOCC1	–	–	·	·	–
CNC(=O)/C(C#N)=C/c1ccc(OCCOc2ccccc2)cc1	–	–	–	–	·
Cc1cc(-c2sccc2C)nc(-n2cccc2)n1	–	–	+	?	–
COC(=O)c1ccc2c(c1)C(C)(C)C(/C=C/c1ccc(O)cc1)=[N+]2C	–	–	–	?	–
Cc1ccc(C2CC2C(=O)NNC(=S)Nc2ccc(Cl)cc2)cc1 (stereo unspecified)	–	44	–	–	–
Oc1ccc(/C=N/Nc2cc(N3CCOCC3)nc(N3CCOCC3)n2)cc1	–	–	·	·	–
CSc1nc(N)nc(-c2cccs2)c1C#N	–	–	–	–	–
Clc1cccc(-c2cccc3nccn23)c1Cl	–	–	·	·	–
COc1ccc(C2=NN(C(=O)CSc3nc(=O)n4cccc(C)c4n3)C(c3ccc(C)cc3)C2)cc1 (stereo unspecified)	–	–	·	·	–
c1ccc2c(-c3nc(-c4ccncc4)no3)cccc2c1	–	–	–	–	–
CCOc1ccc(NC(=O)COC(=O)C2COc3ccccc3O2)cc1 (stereo unspecified)	–	–	·	·	–
SMILES	SKN-1 block	MLLE-PAM2 inh	PABP polyA inh	eIF4H inh	MT1-MMP act inh
O=C(Nc1ccc(S(=O)(=O)Nc2nccs2)cc1)c1ccc(=O)[nH]c1	–	–	+	–	–
C[n+]1ccc(/C=C/c2ccccc2O)c2ccccc21	–	–	–	–	–
CCS(=O)(=O)NCc1ccc2c(c1)cc(C)n2C	–	–	–	–	–
COc1ccc(CN2CC(=O)N3[C@H]4c5ccccc5OC[C@@H]4[C@H](c4ccccc4)[C@]3(C)C2=O)cc1	–	43.2	·	·	–
CCOC(=O)c1c(C)[n+]([O-])c2ccc3c(non3O)c12	–	–	–	–	–
Cc1nc2c(OCc3cccc(Cl)c3)cccn2c1N(C)Cc1cccs1	–	–	·	·	·
Cc1ccc(NC(=O)c2cc(-c3ccco3)nc3ccccc23)cc1S(=O)(=O)N1CCOCC1	–	–	+	66	–
O=C1/C(=C/C=C/c2ccco2)SC(=S)N1c1ccc(O)cc1	–	–	+	80	–
CCc1nc2ccc(C(=O)NCCCn3ccnc3)cn2c1N(C)Cc1cccs1	–	–	·	·	–
